70 molecules from ChEMBL document CHEMBL4513216, “Probing the Open Global Health Chemical Diversity Library for Multistage-Active Starting Points for Next-Generation Antimalarials” (ACS Infect Dis, 2020) can be followed below.

This data set can be described thus: Toxicity liver stage against HepG2, at 10uM. The following applies: human, HepG2-A16-CD81EGFP cells; read-out: INHIBITION
Set-up: test concentration 10 uM, cell line HepG2-A16-CD81EGFP. Format: cell-based. In a few lines:
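Uninfected HepG2-A16-CD81EGFP cells, 3 × 10^3 per well, 1536-well, plated on prespotted compound at 10 μM final, parasite-free screening media added to match infected plates; puromycin 10 μM positive, DMSO 0.5% negative; run in parallel with 48 h PbLuc assay at 37 °C, 5% CO2; viability by CellTiter-Glo luminescence, normalized to controls.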
Turning to `CS(=O)(=O)N1C[C@@H](F)[C@@H](OCc2nc3ccccc3o2)C1`, the cytotoxicity at 10 µM is -4.47%. The figure for `CN(C)c1cc(N2CCN(c3ccccn3)CC2)ncn1` is -2.71%; for `CCCS(=O)(=O)N1CC(=O)N(Cc2ccccc2OC)CC(O)C1` (stereo not given) it is -7.44%. Consider `CC(C)CNC(=O)CNC(=O)c1nc(Cc2c(Cl)cccc2Cl)no1`, for which the cytotoxicity at 10 µM came to 9.11%. The figure for `CN1C(=O)CCc2cc(NC(=O)C3CC3)ccc21` is 0.696%; for `O=S(=O)(NCCNc1cc(-n2cccn2)ncn1)c1cccs1` it is -6.58%; for `CCn1cc2c(n1)C(COCC1CC1)CN(c1ccc(C)nn1)C2` (stereo not given) it is 12.8%.

In the case of `O=C(C1CN(c2ncc(F)cn2)CC12CCOCC2)N1CCOCC1` (stereo not given), the cytotoxicity at 10 µM was 13.6%.

As to `Cc1cc(C(=O)N2CCc3ncnc(-c4cnn(C)c4)c3CC2)c(C)o1`, the cytotoxicity at 10 µM is 4.5%. For the molecule `CS(=O)(=O)N1CCc2sc(C(=O)NCc3ccncc3)cc21`, the cytotoxicity at 10 µM was 2.93%. The figure for `c1ccc(OCC2CC3(CCN(CC4CCOCC4)CC3)CO2)nc1` (stereo not given) is -1.37%. On to `O=C1CC[C@H]2[C@H](CCN2C(=O)N2CCCC2)N1Cc1ccncc1`, for which the cytotoxicity at 10 µM was -2.04%. The figure for `COc1ccc(-c2csc(N)c2C#N)cc1` is 4.07%; for `Cn1ccnc1C(=O)N1CCOC(Cc2ccccc2Cl)C1` (stereo not given) it is -12.2%; for `CCC(CC)C(=O)N1CCC(c2nn(CCN)c3nccnc23)C1` (stereo not given) it is -25.5%. The value for `Cc1ccc2c(c1)C(=O)NCC1(CCN(C(=O)c3sccc3C)CC1)O2` was -11.7%; that for `CC(C)N1CCC(Cc2cncc(-c3cc(F)ccc3C(=O)O)n2)CC1` was -8.36%; that for `Cc1cncc(C2CCN(Cc3cccn3C)CC2)n1` was -6.94%.

As for `O=C1CCCN1CCCC(=O)N1CCCC(Cc2cccnc2)C1` (stereo not given), the cytotoxicity at 10 µM was -4.5%. For `CC(C)c1nccn1-c1cncc(C2CCCN(C3CCCC3)C2)n1` (stereo not given), the cytotoxicity at 10 µM was -6.63%. The figure for `Cc1ccc(C(=O)N2CCC3(CC(N(C)c4ccncn4)C3)C2)cn1` (stereo not given) is -6.11%; for `Cc1nc(-c2ccc(C(=O)O)cc2)cc(C2CCCN(C(C)C)C2)n1` (stereo not given) it is -10.2%; for `COc1cccc(CN(C)C(=O)c2csc(-c3nnc[nH]3)n2)c1` it is -14.4%. For the molecule `N#CC(NC(=O)CCCOc1cccnc1)c1ccccc1Cl` (stereo not given), the cytotoxicity at 10 µM worked out at 4.26%. `Cn1cc(S(=O)(=O)N(Cc2ccc(F)cc2F)C2CC2)cc1C(N)=O`: the cytotoxicity at 10 µM was 5.68%. The value for `CN(CCc1ccccn1)CCc1nccs1` was 2.01%; that for `CN(CC(=O)NC(c1ccc(F)cc1)C(F)(F)F)S(C)(=O)=O` (stereo not given) was -11.9%. Regarding `Cc1nsc(N2CCN(CC(=O)NCc3ccc(F)cc3)CC2)n1`, the cytotoxicity at 10 µM was -6.84%. For `CC(NC(=O)c1ccc(=O)n(C)c1)c1ccc(OCC2CC2)c(F)c1` (stereo not given), the cytotoxicity at 10 µM worked out at 9.8%.

For the molecule `Cc1ccc(C(=O)N(C)Cc2csc(C)n2)c(=O)[nH]1`, the cytotoxicity at 10 µM is 3.97%. The figure for `Cc1nc(CN(C)C2CCN(Cc3nc(C4CC4)no3)C2)no1` (stereo not given) is -5.29%; for `CCc1nsc(NC2CC(=O)N(C3CC3)C2)n1` (stereo not given) it is 9.43%. The value for `CCN(C)CC1CCN(C(=O)NCCC2Cc3ccccc3C2)C1` (stereo not given) was 0.458%.

Take `CNC(=O)C(C)NC(=O)c1ccc(Oc2cccnc2)cc1` (stereo not given): the cytotoxicity at 10 µM worked out at 6.32%.

As for `CN(Cc1nccn1CC(F)(F)F)C(=O)c1cccc(C#N)c1`, the cytotoxicity at 10 µM worked out at 5.4%.

For the molecule `Cc1cn(-c2ccccc2)nc1NS(=O)(=O)c1cccc(C(=O)O)c1`, the cytotoxicity at 10 µM is -10.3%. For the molecule `CCN1CCCC1CN(CCN(C)C)S(=O)(=O)c1ccc(C#N)cc1` (stereo not given), the cytotoxicity at 10 µM is -28.3%. As for `COCC1CN(S(=O)(=O)c2cccc(F)c2)Cc2nccn2C1` (stereo not given), the cytotoxicity at 10 µM was -103%.

On to `O=C(NCc1ccccn1)[C@@]12CCO[C@@H]1CCN(c1ncccn1)C2`, for which the cytotoxicity at 10 µM was -98.4%.

Regarding `O=C(NC1CCc2c(ccc(=O)n2CC2CC2)C1)c1cscn1` (stereo not given), the cytotoxicity at 10 µM was -104%. The figure for `CCS(=O)(=O)N1CCC2(CCN(C(=O)c3cccs3)CC2)CC1` is -99.9%; for `OCCNc1nccc(-c2c[nH]nc2-c2ccncc2)n1` it is -9.52%. Turning to `Cc1cc(C)c(C(=O)NC2CCN(c3ncccc3C#N)CC2)c(=O)[nH]1`, the cytotoxicity at 10 µM stood at 7.24%. The figure for `Cc1nnc(SCCCNC(=O)Cc2ccc3c(c2)OCO3)s1` is 7.75%. As to `CSCCC1c2nc[nH]c2CCN1Cc1ccccc1C#N` (stereo not given), the cytotoxicity at 10 µM was -1.57%. For the molecule `Cc1ccc(OC2(C(=O)NC(C)c3csc(C)n3)CCNCC2)cc1` (stereo not given), the cytotoxicity at 10 µM is -0.432%. The value for `CSc1ccc(C(C(=O)O)N2CCOCC2)cc1` (stereo not given) was 0.324%.

On to `COCCCN1C(=O)CC[C@H]2CN(c3nc4ccccc4s3)CC[C@H]21`, for which the cytotoxicity at 10 µM is -9.59%. Consider `CCC(C)N(Cc1c[nH]c(C)n1)Cc1ccccc1Cl` (stereo not given), for which the cytotoxicity at 10 µM was 24.2%.

As for `O=C(Cc1ccc(F)cc1Cl)N1CC[C@H](CO)[C@@H](O)C1`, the cytotoxicity at 10 µM is 8.08%. As to `OCC1(O)CCCN(Cc2noc(-c3ccccc3)n2)CC1` (stereo not given), the cytotoxicity at 10 µM was -2.72%. The figure for `COCCN1CCCC(O)(CN2CCN(c3cnccn3)CC2)C1=O` (stereo not given) is 4.04%; for `CCCC1C=CCN1C(=O)c1cc(COc2ccc3c(c2)OCO3)[nH]n1` (stereo not given) it is 1.99%; for `COc1cnc(N2CC(N3CCOCC3)C2)nc1-c1ccnn1C` it is 6.24%. Turning to `O=C(Nc1cc(F)ccc1OCC1CCCO1)N1CCSCC1` (stereo not given), the cytotoxicity at 10 µM is -1.79%. The value for `Cc1cc(C)cc(CNC(c2ccccc2)c2nccn2C)c1` (stereo not given) was -13%; that for `Cc1ncc2c(n1)CN(Cc1nc(Cc3ccccc3)no1)CC2` was -12.4%; that for `CCC(CC)C(CNC(=O)Nc1ccc(C)cc1)N1CCOCC1` (stereo not given) was -5.9%. `Cc1nc(C2CCCN(C(=O)C(C)(C)n3cc(Cl)cn3)C2)no1` (stereo not given): the cytotoxicity at 10 µM is -2.09%. Turning to `Cc1cc(C[C@@H]2CCC[C@H]2NCc2ccc(C(F)(F)F)cc2)on1`, the cytotoxicity at 10 µM was -10.1%. As to `O=C(C[C@@H]1COC[C@H]2CN(Cc3ccccc3)C[C@@H]12)N1CCCC1`, the cytotoxicity at 10 µM came out at 2.03%. Take `COCC1CC2(CCN(C(N)=O)CC2)CN1Cc1csc(C)n1` (stereo not given): the cytotoxicity at 10 µM was determined as 8.98%.

For the molecule `O=C(c1ccc(F)cc1)N1C[C@H]2CCC[C@@]2(COCc2ccccn2)C1`, the cytotoxicity at 10 µM was found to be 2.06%. The value for `Cc1nnc(N2CCCC3(CN(Cc4cnn(C)c4)CCO3)C2)o1` (stereo not given) was 4.12%; that for `CCOCC1CN(CCN(C)C)Cc2cnn(CC3CCCC3)c21` (stereo not given) was 5.77%; that for `COCCn1c2c(ccc1=O)CC(NCc1cccnc1OC)CC2` (stereo not given) was -106%. In the case of `CCN1CCC2(C=C(C(=O)N(C)C)c3ccccc32)CC1`, the cytotoxicity at 10 µM was -101%. `Cc1ccc2c(c1)C1(CCNCC1)CN2C(=O)CN(C)C`: the cytotoxicity at 10 µM amounted to 0.513%.

Turning to `CS(=O)(=O)N1C[C@H]2CC[C@@H](C1)N(C(=O)CCc1n[nH]c3c1CCCC3)C2`, the cytotoxicity at 10 µM amounted to 11%. As for `CN1[C@@H]2CC[C@H]1CN(C(=O)c1ccc(-c3ccccc3)[nH]1)CC2`, the cytotoxicity at 10 µM was -0.372%.
